Results from ChEMBL document CHEMBL1157465, “Design, synthesis, and biological evaluation of novel 3-aryl-4-(1H-indole-3yl)-1,5-dihydro-2H-pyrrole-2-ones as vascular endothelial growth factor receptor (VEGF-R) inhibitors” (J Med Chem, 2008).

Experiments:
Homo sapiens [1] = species: Homo sapiens; assay: Induction of apoptosis in HDMEC at 2.1 uM after 5 hrs; assay type: functional
Procedure, shortened: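 Positive-control condition: HDMEC treated 5 h at 2.1 µM. Adherent cells plus supernatant stained for cleaved caspase-3 and analysed by FACS as percent apoptotic cells. Repeated three times.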

[2] = target: Casein kinase II subunit alpha (Homo sapiens, UniProt P68400); assay: Inhibition of human recombinant CK2A1
Casein kinase II subunit alpha, sequence (P68400 whole entry, the tested form may be a part): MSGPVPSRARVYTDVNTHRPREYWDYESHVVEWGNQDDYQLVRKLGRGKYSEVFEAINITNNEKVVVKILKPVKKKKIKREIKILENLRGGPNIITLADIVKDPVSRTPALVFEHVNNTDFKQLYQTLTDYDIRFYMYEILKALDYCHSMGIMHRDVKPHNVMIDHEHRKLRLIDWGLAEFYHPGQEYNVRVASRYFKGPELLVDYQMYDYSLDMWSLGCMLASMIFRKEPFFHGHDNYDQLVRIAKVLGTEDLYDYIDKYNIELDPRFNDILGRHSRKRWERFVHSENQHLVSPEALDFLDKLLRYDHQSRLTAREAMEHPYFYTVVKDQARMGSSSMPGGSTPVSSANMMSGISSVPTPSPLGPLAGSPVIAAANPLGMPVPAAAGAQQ
Procedure, shortened: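 Human kinases expressed in Sf9 cells by baculovirus as GST or His fusions and affinity purified. Radiometric 33PanQinase assay: 60 mM HEPES-NaOH pH 7.5, 3 mM MgCl2, 3 mM MnCl2, 3 µM orthovanadate, 1.2 mM DTT, 1 µM [γ-33P]ATP, 50-400 ng enzyme, 1% DMSO; 30 °C, 80 min. Substrates: B-Raf-VE, MEK1 KM; CDK2/CycA, histone H1; CK2-A1, casein; COT, autophosphorylation. IC50 from 10 concentrations; 33Pi incorporation by scintillation.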

[3] = target: Insulin-like growth factor 1 receptor (Homo sapiens, UniProt P08069); assay: Inhibition of human recombinant IGF1R
Insulin-like growth factor 1 receptor, sequence (P08069 31-736 limits assumed): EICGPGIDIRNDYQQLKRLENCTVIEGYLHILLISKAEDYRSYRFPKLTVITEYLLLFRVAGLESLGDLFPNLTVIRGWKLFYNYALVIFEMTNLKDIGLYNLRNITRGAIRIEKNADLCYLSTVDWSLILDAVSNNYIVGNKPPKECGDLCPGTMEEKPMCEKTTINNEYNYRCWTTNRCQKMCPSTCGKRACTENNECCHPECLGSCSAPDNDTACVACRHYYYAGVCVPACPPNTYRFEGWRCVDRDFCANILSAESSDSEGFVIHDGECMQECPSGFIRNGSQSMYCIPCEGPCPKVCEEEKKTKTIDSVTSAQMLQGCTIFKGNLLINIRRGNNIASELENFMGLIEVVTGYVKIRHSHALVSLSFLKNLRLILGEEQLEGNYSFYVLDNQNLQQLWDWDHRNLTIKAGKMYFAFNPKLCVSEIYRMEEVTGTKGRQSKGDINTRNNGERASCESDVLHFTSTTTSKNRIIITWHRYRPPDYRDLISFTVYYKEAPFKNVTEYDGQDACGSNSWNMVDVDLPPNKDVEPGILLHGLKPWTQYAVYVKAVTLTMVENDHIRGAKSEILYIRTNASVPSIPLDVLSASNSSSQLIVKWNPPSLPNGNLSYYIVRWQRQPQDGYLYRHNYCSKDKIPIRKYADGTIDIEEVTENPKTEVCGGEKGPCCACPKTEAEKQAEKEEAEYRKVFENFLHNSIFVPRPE
Insulin-like growth factor 1 receptor, sequence (P08069 741-1367 limits assumed): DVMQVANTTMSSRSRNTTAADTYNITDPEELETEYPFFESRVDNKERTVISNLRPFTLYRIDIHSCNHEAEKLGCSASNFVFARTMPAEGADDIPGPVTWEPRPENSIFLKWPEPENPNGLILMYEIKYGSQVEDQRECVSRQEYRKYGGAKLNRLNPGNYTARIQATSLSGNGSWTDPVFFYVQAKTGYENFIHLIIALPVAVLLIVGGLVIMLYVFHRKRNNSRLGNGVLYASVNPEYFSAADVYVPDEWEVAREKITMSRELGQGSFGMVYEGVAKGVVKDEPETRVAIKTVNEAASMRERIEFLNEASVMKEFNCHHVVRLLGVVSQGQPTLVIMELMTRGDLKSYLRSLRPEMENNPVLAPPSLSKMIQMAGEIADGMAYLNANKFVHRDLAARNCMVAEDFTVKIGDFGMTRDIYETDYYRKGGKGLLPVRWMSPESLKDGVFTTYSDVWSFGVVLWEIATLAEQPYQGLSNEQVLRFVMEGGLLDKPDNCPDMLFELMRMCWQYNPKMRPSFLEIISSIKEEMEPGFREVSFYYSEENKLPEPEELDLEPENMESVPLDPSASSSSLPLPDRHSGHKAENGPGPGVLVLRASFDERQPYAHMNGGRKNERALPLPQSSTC
Procedure, shortened: (§1)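 Human kinases expressed in Sf9 cells via baculovirus as GST or His fusions and affinity purified. 33PanQinase assay in 60 mM HEPES-NaOH pH 7.5, 3 mM MgCl2, 3 mM MnCl2, 3 µM orthovanadate, 1.2 mM DTT, 1 µM [γ-33P]ATP, 1% DMSO; 30 °C, 80 min. Substrates: poly(Glu,Tyr) 4:1 for ERBB2, IGF1-R and SRC; poly(Ala,Glu,Lys,Tyr) 6:2:5:1 for FLT3. IC50 from 10 concentrations by scintillation counting.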

[4] = target: Vascular endothelial growth factor receptor 3 (Homo sapiens, UniProt P35916); assay: Inhibition of human recombinant VEGFR3
Vascular endothelial growth factor receptor 3, sequence (P35916 whole entry, the tested form may be a part): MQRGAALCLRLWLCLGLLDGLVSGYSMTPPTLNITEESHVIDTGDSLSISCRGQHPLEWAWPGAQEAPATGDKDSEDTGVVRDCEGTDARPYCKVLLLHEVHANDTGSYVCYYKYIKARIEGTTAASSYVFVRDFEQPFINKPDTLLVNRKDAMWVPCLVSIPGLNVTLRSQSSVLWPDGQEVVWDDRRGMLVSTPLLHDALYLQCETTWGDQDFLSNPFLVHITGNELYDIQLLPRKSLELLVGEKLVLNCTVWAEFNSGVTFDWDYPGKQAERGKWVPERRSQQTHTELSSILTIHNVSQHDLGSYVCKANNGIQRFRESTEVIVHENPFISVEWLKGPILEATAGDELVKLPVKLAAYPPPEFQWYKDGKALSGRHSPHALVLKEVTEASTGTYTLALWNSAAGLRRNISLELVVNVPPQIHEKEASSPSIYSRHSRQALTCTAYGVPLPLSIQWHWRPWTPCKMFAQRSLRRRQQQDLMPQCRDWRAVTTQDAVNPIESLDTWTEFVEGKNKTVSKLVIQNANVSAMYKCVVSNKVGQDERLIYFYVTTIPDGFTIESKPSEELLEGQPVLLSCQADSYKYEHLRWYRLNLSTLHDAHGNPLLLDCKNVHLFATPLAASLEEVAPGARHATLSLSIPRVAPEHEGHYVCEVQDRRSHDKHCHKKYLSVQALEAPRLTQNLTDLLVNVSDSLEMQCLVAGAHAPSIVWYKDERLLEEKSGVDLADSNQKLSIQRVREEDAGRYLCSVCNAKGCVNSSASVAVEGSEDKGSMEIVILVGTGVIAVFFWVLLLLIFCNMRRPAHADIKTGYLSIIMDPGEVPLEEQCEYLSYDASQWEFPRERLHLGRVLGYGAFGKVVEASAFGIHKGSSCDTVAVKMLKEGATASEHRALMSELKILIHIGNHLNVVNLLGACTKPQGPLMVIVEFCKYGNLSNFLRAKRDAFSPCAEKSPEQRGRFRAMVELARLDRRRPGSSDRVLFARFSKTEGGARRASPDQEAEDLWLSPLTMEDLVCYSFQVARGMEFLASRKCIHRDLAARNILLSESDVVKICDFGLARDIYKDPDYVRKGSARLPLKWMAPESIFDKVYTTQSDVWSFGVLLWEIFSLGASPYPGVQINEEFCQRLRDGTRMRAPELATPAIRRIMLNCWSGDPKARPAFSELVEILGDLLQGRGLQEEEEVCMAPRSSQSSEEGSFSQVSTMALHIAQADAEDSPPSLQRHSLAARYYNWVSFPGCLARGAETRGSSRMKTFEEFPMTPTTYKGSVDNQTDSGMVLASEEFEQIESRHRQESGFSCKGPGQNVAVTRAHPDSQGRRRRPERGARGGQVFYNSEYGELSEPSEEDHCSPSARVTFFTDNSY
Procedure, shortened: (§2)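 Recombinant human tyrosine kinases (EPHB4, TIE2, VEGF-R2, VEGF-R3), expressed in Sf9 insect cells as GST- or His-fusions, with poly(Glu,Tyr) 4:1 as substrate. Conditions: 1 µM [γ-33P]ATP, pH 7.5 HEPES buffer with Mg/Mn, DTT and vanadate, 30 °C for 80 min, 1% DMSO. Ten concentrations were tested and IC50 came from scintillation counting of incorporated 33P.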

[5] = target: T1, Receptor-type tyrosine-protein kinase FLT3 (Homo sapiens, UniProt P36888); assay: Inhibition of human recombinant FLT3; procedure, shortened: as §1
T1 sequence (P36888 whole entry): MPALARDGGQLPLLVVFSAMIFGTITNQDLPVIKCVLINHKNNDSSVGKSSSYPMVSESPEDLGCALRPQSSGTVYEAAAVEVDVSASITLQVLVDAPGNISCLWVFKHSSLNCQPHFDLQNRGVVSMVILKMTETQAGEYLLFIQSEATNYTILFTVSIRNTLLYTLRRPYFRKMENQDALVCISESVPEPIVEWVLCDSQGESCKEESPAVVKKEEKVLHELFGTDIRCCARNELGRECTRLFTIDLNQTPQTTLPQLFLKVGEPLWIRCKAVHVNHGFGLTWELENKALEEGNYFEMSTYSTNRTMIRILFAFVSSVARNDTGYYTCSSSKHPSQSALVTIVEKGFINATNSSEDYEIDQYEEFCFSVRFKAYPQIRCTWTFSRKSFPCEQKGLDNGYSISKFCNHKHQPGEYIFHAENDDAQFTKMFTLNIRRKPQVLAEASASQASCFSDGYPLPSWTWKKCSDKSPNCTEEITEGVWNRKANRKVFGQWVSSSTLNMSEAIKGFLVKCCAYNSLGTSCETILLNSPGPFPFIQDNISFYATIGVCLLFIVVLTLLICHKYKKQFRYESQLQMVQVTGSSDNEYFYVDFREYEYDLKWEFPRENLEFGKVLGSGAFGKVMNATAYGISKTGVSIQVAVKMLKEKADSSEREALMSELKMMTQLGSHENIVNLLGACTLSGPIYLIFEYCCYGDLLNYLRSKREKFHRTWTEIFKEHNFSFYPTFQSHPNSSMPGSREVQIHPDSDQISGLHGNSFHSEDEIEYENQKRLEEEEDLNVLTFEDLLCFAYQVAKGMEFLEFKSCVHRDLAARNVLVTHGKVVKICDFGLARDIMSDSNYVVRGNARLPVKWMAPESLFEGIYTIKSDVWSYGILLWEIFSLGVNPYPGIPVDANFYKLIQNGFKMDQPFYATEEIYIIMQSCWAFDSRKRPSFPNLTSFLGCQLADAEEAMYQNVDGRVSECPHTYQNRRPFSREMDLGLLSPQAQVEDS

[6] = target: Vascular endothelial growth factor receptor 2 (Homo sapiens, UniProt P35968); assay: Inhibition of human recombinant VEGFR2; procedure, shortened: as §2
Vascular endothelial growth factor receptor 2, sequence (P35968 whole entry): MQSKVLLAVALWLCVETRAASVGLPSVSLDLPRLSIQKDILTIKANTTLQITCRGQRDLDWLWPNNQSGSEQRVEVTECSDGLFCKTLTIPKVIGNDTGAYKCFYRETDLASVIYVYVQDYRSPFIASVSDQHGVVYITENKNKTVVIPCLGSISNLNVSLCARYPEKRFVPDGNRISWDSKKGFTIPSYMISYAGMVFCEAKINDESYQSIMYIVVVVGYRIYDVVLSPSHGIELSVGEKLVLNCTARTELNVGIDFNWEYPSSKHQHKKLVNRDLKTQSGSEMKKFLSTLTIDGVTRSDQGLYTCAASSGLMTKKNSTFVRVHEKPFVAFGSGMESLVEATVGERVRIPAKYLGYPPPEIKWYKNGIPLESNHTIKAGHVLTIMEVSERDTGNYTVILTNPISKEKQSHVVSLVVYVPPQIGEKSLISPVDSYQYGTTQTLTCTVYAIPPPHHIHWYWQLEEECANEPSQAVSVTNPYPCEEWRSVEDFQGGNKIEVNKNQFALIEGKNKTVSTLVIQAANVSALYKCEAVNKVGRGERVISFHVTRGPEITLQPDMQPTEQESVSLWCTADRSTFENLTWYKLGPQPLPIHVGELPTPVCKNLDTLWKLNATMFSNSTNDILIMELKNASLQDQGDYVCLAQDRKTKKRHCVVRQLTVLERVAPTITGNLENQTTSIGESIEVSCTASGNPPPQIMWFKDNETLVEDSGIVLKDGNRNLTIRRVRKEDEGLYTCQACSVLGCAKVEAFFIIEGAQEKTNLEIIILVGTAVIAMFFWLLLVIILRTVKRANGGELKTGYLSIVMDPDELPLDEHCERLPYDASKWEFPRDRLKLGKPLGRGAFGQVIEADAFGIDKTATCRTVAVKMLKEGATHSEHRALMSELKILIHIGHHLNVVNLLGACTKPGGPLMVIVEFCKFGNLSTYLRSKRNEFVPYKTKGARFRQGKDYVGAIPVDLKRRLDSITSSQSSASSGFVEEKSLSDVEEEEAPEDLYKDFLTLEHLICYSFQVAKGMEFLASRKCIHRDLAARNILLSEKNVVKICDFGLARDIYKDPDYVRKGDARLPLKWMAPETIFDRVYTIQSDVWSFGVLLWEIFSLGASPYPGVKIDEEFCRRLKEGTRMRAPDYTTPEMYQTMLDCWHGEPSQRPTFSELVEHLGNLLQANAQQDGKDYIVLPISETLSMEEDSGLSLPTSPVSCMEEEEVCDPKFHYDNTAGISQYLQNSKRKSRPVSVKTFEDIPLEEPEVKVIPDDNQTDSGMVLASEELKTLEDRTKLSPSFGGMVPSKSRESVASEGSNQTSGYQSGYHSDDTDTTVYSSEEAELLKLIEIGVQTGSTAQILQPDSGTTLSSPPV

Angiopoietin-1 receptor = Angiopoietin-1 receptor (Homo sapiens, UniProt Q02763); assay: Inhibition of human recombinant TIE2; procedure, shortened: as §2
[7] = target: Receptor tyrosine-protein kinase erbB-2 (Homo sapiens, UniProt P04626); assay: Inhibition of human recombinant ERBB2; procedure, shortened: as §1
[8] = target: Proto-oncogene tyrosine-protein kinase Src (Homo sapiens, UniProt P12931); assay: Inhibition of human recombinant SRC; procedure, shortened: as §1
Proto-oncogene tyrosine-protein kinase Src, sequence (P12931 2-536 limits assumed): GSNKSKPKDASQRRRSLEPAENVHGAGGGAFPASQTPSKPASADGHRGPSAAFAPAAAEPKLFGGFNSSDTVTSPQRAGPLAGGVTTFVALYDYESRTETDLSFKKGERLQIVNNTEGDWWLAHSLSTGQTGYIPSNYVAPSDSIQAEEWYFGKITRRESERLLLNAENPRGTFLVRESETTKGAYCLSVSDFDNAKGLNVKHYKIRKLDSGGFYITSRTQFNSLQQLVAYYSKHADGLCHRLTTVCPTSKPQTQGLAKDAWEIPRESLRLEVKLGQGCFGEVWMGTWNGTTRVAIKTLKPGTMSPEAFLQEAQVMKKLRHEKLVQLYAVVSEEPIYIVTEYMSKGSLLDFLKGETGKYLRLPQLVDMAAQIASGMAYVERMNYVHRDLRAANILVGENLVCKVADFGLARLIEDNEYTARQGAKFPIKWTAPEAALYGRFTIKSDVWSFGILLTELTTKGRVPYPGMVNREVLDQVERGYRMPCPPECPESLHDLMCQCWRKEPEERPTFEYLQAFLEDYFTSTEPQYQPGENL

[9] = target: Epidermal growth factor receptor (Homo sapiens, UniProt P00533); assay: Inhibition of human recombinant EGFR
Homo sapiens [10] = species: Homo sapiens; assay: Antiangiogenic activity in VEGF-induced HLMEC assessed as sprouts per bead at 1.3 uM after 24 hrs by sprouting assay; assay type: functional
Procedure, shortened: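 HLMEC seeded on cytodex-3 microcarrier beads and embedded in 3D fibrinogen gel with 20 ng/mL VEGF plus compound at a final 1.3 or 2.6 µM (from 1 mM DMSO stock). Gel polymerised with 0.65 U/mL thrombin and overlaid with MCDB131, 5% FCS, 5% human serum and 200 U/mL Trasylol. Negative control: gel without growth factors. After 24 h, fixed in 1% PFA; sprouts per 50 beads counted microscopically. Triplicates per condition, n = 9 experiments.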

Ephrin type-B receptor 4 = Ephrin type-B receptor 4 (Homo sapiens, UniProt P54760); assay: Inhibition of human recombinant EPHB4; procedure, shortened: as §2

Structure (SMILES) | Activity (Homo sapiens [1]) [%] | IC50 [2] [µM] | IC50 [3] [µM] | IC50 [4] [µM] | IC50 [5] [µM] | IC50 [6] [µM] | IC50 (Angiopoietin-1 receptor) [µM] | IC50 [7] [µM] | IC50 [8] [µM] | IC50 [9] [µM] | inhibition (Homo sapiens [10]) [%] | IC50 (Ephrin type-B receptor 4) [µM]
CN[C@@H]1C[C@H]2O[C@@](C)([C@@H]1OC)n1c3ccccc3c3c4c(c5c6ccccc6n2c5c31)C(=O)NC4 | 63.9 |  |  |  |  |  |  |  |  |  |  | 
COc1cc(C2=C(c3cn(COCc4ccccc4)c4ccccc34)CNC2=O)cc(OC)c1OC |  | > 50 | 18 | 1.7 | 36 | 1.6 | 11 | 36 | 9.1 |  |  | 
COc1cc(C2=C(c3cn(COCC[Si](C)(C)C)c4ccccc34)CNC2=O)cc(OC)c1OC |  |  | 8.7 | 5.6 | 34 | 3.1 | 26 |  | 4.5 | 22 | 30 | 44
